Experimental data from different studies.
Protocols differ between the studies behind these lines.
Target: Homeodomain-interacting protein kinase 3 (HIPK3, Homo sapiens, UniProt Q9H422)

| Compound | assay | setting | measurement | value |
| --- | --- | --- | --- | --- |
| C#Cc1cc(-c2cc(Nc3nc(N[C@@H](C)c4ccc(F)cn4)ncc3Cl)n[nH]2)ccc1C=O | enzyme activity, inhibitor | 0.2 µM | inhibition | 39.6% |
| CN1CCN(C(=O)c2ccc(NC(=O)Nc3ccc(N(C)c4ccnc(Nc5ccc(CS(C)(=O)=O)cc5)n4)cc3)cc2)CC1 | binding, competition with immobilised ligand | 1 µM | remaining binding | 71% |
| C=CC(=O)N1CCC([C@@H]2CCNc3c(C(N)=O)c(-c4ccc(Oc5ccccc5)cc4)nn32)CC1 | enzyme activity, inhibitor | 1 µM | inhibition | 4% |
| CC(C)S(=O)(=O)c1ccc2nccc(Nc3ccc4sc(C5CCCC5)nc4c3)c2c1 | enzyme activity, inhibitor | 1 µM | activity vs control | 102% |
| CO[C@@H]1[C@H](N(C)C(=O)c2ccccc2)C[C@H]2O[C@]1(C)n1c3ccccc3c3c4c(c5c6ccccc6n2c5c31)C(=O)NC4 | enzyme activity, inhibitor | 1 µM | inhibition | 30% |
| Cc1ccc(NC(=O)c2ccnc(C(F)(F)F)c2)cc1-c1cc(OCCO)nc(N2CCOCC2)c1 | binding, competition with immobilised ligand | 1 µM | remaining binding | 98% |
| C1=C/COCc2cc(ccc2OCCN2CCCC2)Nc2nccc(n2)-c2cccc(c2)COC/1 | binding | 0.1 µM | remaining binding | 15% |
| CCCCC(=O)Nc1ccc(-c2ccc3ncn(CCC)c(=O)c3c2)cn1 | binding, competition with immobilised ligand | 0.5 µM | remaining binding | 100% |
